One assay has as its system Staphylococcus aureus. Briefly: Antimicrobial activity against Staphylococcus aureus ATCC 6538 after 24 hrs by two fold serial dilution method. Type of assay: functional. The settings on record: ATCC 6538, 24 h. The procedure, abridged:
(§1)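 Tested per NCCLS by two-fold serial dilution in nutrient broth. The inoculum came from 24 h cultures on nutrient agar at 37 ± 1 °C and was adjusted with sterile saline to 1 ×10^4-105 CFU. […] Tubes were incubated at 37 ± 1 °C, and MIC was read visually after 24 h. Kanamycin and DDCP served as standards.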

Another assay deals with Bacillus subtilis. Kind of assay: Antimicrobial activity against Bacillus subtilis ATCC 530 after 24 hrs by two fold serial dilution method. The settings on record: ATCC 530, 24 h. It counts as functional. Put shortly: as §1
For another assay, the system named is Pseudomonas aeruginosa. Kind of assay: Antimicrobial activity against Pseudomonas aeruginosa ATCC 27853 after 24 hrs by two fold serial dilution method. It counts as functional. The settings on record: ATCC 27853, 24 h. Put shortly: as §1
Another assay deals with Escherichia coli. Kind of assay: Antimicrobial activity against Escherichia coli ATCC 25922 after 24 hrs by two fold serial dilution method. It counts as functional. The settings on record: ATCC 25922, 24 h. The procedure, abridged:
as §1

A short description of assay [1]: Inhibition of Escherichia coli N-terminal His-tagged full length FabH expressed in Escherichia coli BL21 (DE3) using [3H]acetyl-CoA as substrate assessed as incorporation of [3H] signal into product after 25 mins by liquid scintillation counting analysis. Put shortly: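 His-tagged FabH was purified on Ni-NTA. Holo-ACP was made from apo-ACP with ACPS and CoA. The 20 µL reaction held pH 7.0 sodium phosphate (20 mM), 0.5 mM DTT, 0.25 mM MgCl₂, 2.5 µM holo-ACP and 1 nM FabH, preincubated 1 min. The reaction started with a 2 µL mix of 25 µM acetyl-CoA and 0.75 µCi [³H]acetyl-CoA and ran 25 min. It was stopped with ice-cold TCA, and the washed pellet was counted. Inhibitors were added from DMSO stock, ≤2% DMSO final, and IC50 was determined.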

Each structure is given as a SMILES string. ≈ marks a conversion by molar mass, not a printed value.

This is an account of results in ChEMBL document CHEMBL2384923, “Design, synthesis and antimicrobial activities evaluation of Schiff base derived from secnidazole derivatives as potential FabH inhibitors” (Bioorg Med Chem, 2013).

The term MIC denotes the lowest concentration found to suppress growth. For `Cc1ncc([N+](=O)[O-])n1CC(=O)N/N=C/c1ccc(O)cc1`, the MIC against Staphylococcus aureus is > 100 µg/mL; in the assay with Bacillus subtilis, > 100 µg/mL; in the assay on Pseudomonas aeruginosa, > 100 µg/mL; against Escherichia coli, 50 µg/mL (≈ 165 µM).
As usually defined, the IC50 is the point on the concentration scale where inhibition reaches its midpoint. Consider `Cc1ncc([N+](=O)[O-])n1CC(=O)N/N=C/c1ccc(N(C)C)cc1`, for which, in assay [1], the IC50 worked out at 15.9 µM. In addition, the MIC is 25 µg/mL (≈ 75.7 µM) in the assay on Staphylococcus aureus, 12.5 µg/mL (≈ 37.8 µM) in the assay on Bacillus subtilis, 12.5 µg/mL (≈ 37.8 µM) in the assay on Pseudomonas aeruginosa and 12.5 µg/mL (≈ 37.8 µM) against Escherichia coli.
Turning to `Cc1ncc([N+](=O)[O-])n1CC(=O)N/N=C/c1ccccc1[N+](=O)[O-]`, the half-maximal inhibitory concentration (IC50) in assay [1] worked out at 19.8 µM. The minimum inhibitory concentration (MIC) was 12.5 µg/mL (≈ 37.6 µM) against Staphylococcus aureus, 12.5 µg/mL (≈ 37.6 µM) in the assay with Bacillus subtilis, 25 µg/mL (≈ 75.2 µM) in the assay with Pseudomonas aeruginosa and 25 µg/mL (≈ 75.2 µM) in the assay with Escherichia coli.
`COc1cccc(/C=N/NC(=O)Cn2c([N+](=O)[O-])cnc2C)c1`: the MIC with Staphylococcus aureus amounted to 25 µg/mL (≈ 78.8 µM); against Bacillus subtilis, 50 µg/mL (≈ 158 µM); against Pseudomonas aeruginosa, 50 µg/mL (≈ 158 µM); against Escherichia coli, 25 µg/mL (≈ 78.8 µM).
Take `COc1ccc(/C=N/NC(=O)Cn2c([N+](=O)[O-])cnc2C)cc1OC`: the concentration for half-maximal inhibition (IC50) in assay [1] was determined as 8.8 µM. Besides, the minimum inhibitory concentration (MIC) in the assay on Staphylococcus aureus was 12.5 µg/mL (≈ 36 µM); in the assay with Bacillus subtilis, 25 µg/mL (≈ 72 µM); against Pseudomonas aeruginosa, 12.5 µg/mL (≈ 36 µM); against Escherichia coli it was 12.5 µg/mL (≈ 36 µM).
Turning to `Cc1ncc([N+](=O)[O-])n1CC(=O)N/N=C/c1ccc(Br)cc1`, the MIC in the assay on Staphylococcus aureus is 25 µg/mL (≈ 68.3 µM); in the assay with Bacillus subtilis, 25 µg/mL (≈ 68.3 µM); with Pseudomonas aeruginosa, 12.5 µg/mL (≈ 34.1 µM); in the assay on Escherichia coli, 25 µg/mL (≈ 68.3 µM).
In the case of `Cc1ncc([N+](=O)[O-])n1CC(=O)N/N=C/c1ccc(Cl)cc1`, the minimal inhibitory concentration (MIC) in the assay with Staphylococcus aureus was > 100 µg/mL; in the assay with Bacillus subtilis it was > 100 µg/mL; in the assay on Pseudomonas aeruginosa, 50 µg/mL (≈ 155 µM); against Escherichia coli, 50 µg/mL (≈ 155 µM).
Consider `Cc1ncc([N+](=O)[O-])n1CC(=O)N/N=C/c1ccc([N+](=O)[O-])cc1`, for which the MIC against Staphylococcus aureus was found to be 25 µg/mL (≈ 75.2 µM); against Bacillus subtilis it was 50 µg/mL (≈ 150 µM); against Pseudomonas aeruginosa, 25 µg/mL (≈ 75.2 µM); in the assay on Escherichia coli it was 25 µg/mL (≈ 75.2 µM).
For the compound `NC[C@H]1O[C@H](O[C@H]2[C@H](O)[C@@H](O[C@H]3O[C@H](CO)[C@@H](O)[C@H](N)[C@H]3O)[C@H](N)C[C@@H]2N)[C@H](O)[C@@H](O)[C@@H]1O` [KANAMYCIN], the MIC stood at 1.56 µg/mL (≈ 3.22 µM) in the assay on Staphylococcus aureus, 1.56 µg/mL (≈ 3.22 µM) in the assay on Bacillus subtilis, 3.13 µg/mL (≈ 6.46 µM) in the assay on Pseudomonas aeruginosa and 3.13 µg/mL (≈ 6.46 µM) against Escherichia coli.
Turning to `Cc1ncc([N+](=O)[O-])n1CC(=O)N/N=C/c1cccc(Cl)c1`, the minimum inhibitory concentration (MIC) in the assay with Staphylococcus aureus stood at 50 µg/mL (≈ 155 µM); against Bacillus subtilis, 50 µg/mL (≈ 155 µM); with Pseudomonas aeruginosa it was 50 µg/mL (≈ 155 µM); against Escherichia coli, 25 µg/mL (≈ 77.7 µM).
On to `Cc1ncc([N+](=O)[O-])n1CC(=O)N/N=C/c1cccc(F)c1`, for which the minimal inhibitory concentration (MIC) with Staphylococcus aureus worked out at 25 µg/mL (≈ 81.9 µM); in the assay with Bacillus subtilis, 25 µg/mL (≈ 81.9 µM); with Pseudomonas aeruginosa, 50 µg/mL (≈ 164 µM); against Escherichia coli it was 50 µg/mL (≈ 164 µM).
`Cc1ncc([N+](=O)[O-])n1CC(=O)N/N=C/c1ccc(F)cc1F`: the minimum inhibitory concentration (MIC) against Staphylococcus aureus amounted to 25 µg/mL (≈ 77.3 µM); against Bacillus subtilis it was 50 µg/mL (≈ 155 µM); in the assay on Pseudomonas aeruginosa, 50 µg/mL (≈ 155 µM); in the assay on Escherichia coli, 50 µg/mL (≈ 155 µM).
In the case of `Cc1ccc(/C=N/NC(=O)Cn2c([N+](=O)[O-])cnc2C)cc1`, the IC50 in assay [1] came out at 6.2 µM. The minimal inhibitory concentration (MIC) against Staphylococcus aureus was 12.5 µg/mL (≈ 41.5 µM); in the assay with Bacillus subtilis, 25 µg/mL (≈ 83 µM); in the assay on Pseudomonas aeruginosa it was 6.25 µg/mL (≈ 20.7 µM); with Escherichia coli, 6.25 µg/mL (≈ 20.7 µM).
Regarding `Cc1ncc([N+](=O)[O-])n1CC(=O)N/N=C/c1ccc(F)cc1`, the IC50 in assay [1] is 58.3 µM. Moreover, the minimum inhibitory concentration (MIC) in the assay on Staphylococcus aureus, against Bacillus subtilis, in the assay with Pseudomonas aeruginosa and with Escherichia coli was > 100 µg/mL each time.
As to `Cc1ncc([N+](=O)[O-])n1CC(=O)N/N=C/c1ccccc1F`, the 50% inhibitory concentration (IC50) in assay [1] turned out to be 47.5 µM. Also, the MIC in the assay with Staphylococcus aureus, with Bacillus subtilis, with Pseudomonas aeruginosa and in the assay with Escherichia coli was > 100 µg/mL throughout.
Consider `COc1ccccc1/C=N/NC(=O)Cn1c([N+](=O)[O-])cnc1C`, for which the 50% inhibitory concentration (IC50) in assay [1] stood at 42.4 µM. Further, the minimum inhibitory concentration (MIC) against Staphylococcus aureus is > 100 µg/mL; with Bacillus subtilis it was > 100 µg/mL; in the assay with Pseudomonas aeruginosa, 50 µg/mL (≈ 158 µM); against Escherichia coli it was 50 µg/mL (≈ 158 µM).
Regarding `Cc1ncc([N+](=O)[O-])n1CC(=O)N/N=C/c1ccccc1Cl`, the minimal inhibitory concentration (MIC) with Staphylococcus aureus was 50 µg/mL (≈ 155 µM); in the assay on Bacillus subtilis, 50 µg/mL (≈ 155 µM); against Pseudomonas aeruginosa, > 100 µg/mL; in the assay with Escherichia coli, > 100 µg/mL.
As to `Cc1ncc([N+](=O)[O-])n1CC(=O)N/N=C/c1cccc([N+](=O)[O-])c1`, the minimum inhibitory concentration (MIC) was 50 µg/mL (≈ 150 µM) in the assay on Staphylococcus aureus, > 100 µg/mL against Bacillus subtilis, 50 µg/mL (≈ 150 µM) in the assay with Pseudomonas aeruginosa and 25 µg/mL (≈ 75.2 µM) against Escherichia coli.
For `COc1ccc(/C=N/NC(=O)Cn2c([N+](=O)[O-])cnc2C)cc1`, in assay [1], the IC50 worked out at 4.5 µM. Moreover, the MIC worked out at 12.5 µg/mL (≈ 39.4 µM) in the assay on Staphylococcus aureus, 6.25 µg/mL (≈ 19.7 µM) against Bacillus subtilis, 6.25 µg/mL (≈ 19.7 µM) against Pseudomonas aeruginosa and 6.25 µg/mL (≈ 19.7 µM) in the assay on Escherichia coli.
On to `Cc1cc(/C=N/NC(=O)Cn2c([N+](=O)[O-])cnc2C)cc(C)c1C`, for which the IC50 in assay [1] was found to be 2.3 µM. In addition, the MIC in the assay on Staphylococcus aureus was 3.13 µg/mL (≈ 9.5 µM); with Bacillus subtilis it was 3.13 µg/mL (≈ 9.5 µM); with Pseudomonas aeruginosa, 6.25 µg/mL (≈ 19 µM); against Escherichia coli, 3.13 µg/mL (≈ 9.5 µM).
On to `Cc1ncc([N+](=O)[O-])n1CC(=O)N/N=C/c1cccc(Br)c1`, for which the minimal inhibitory concentration (MIC) was > 100 µg/mL with Staphylococcus aureus, > 100 µg/mL against Bacillus subtilis, 50 µg/mL (≈ 137 µM) with Pseudomonas aeruginosa and 25 µg/mL (≈ 68.3 µM) against Escherichia coli.
